Among the data in ChEMBL document CHEMBL1152185, “Synthesis of a novel 6,14-epoxymorphinan derivative and its pharmacology” (Bioorg Med Chem Lett, 2008) are Ki, IC50 and Activity values, retold here.

For assay [1], the target named is Delta-type opioid receptor (Mus musculus, UniProt P32300). Kind of assay: Displacement of [3H]DPDPE from delta opioid receptor in mouse whole brain without cerebellum. Put shortly: (§1)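 Competition binding on mouse whole-brain membranes, using [³H]DAMGO for mu and [³H]DPDPE for delta. % specific binding was plotted against log concentration, and IC50 was derived from the curve.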
(In general: Displacement assays read how much labelled ligand stays bound in the presence of the test substance.)

The target in assay [2] is Kappa-type opioid receptor (Cavia porcellus, UniProt P41144). Kind of assay: Displacement of [3H]U69,593 from kappa opioid receptor in guinea pig cerebellum. Type of assay: tissue-based.
A further assay deals with Mu-type opioid receptor (Mus musculus, UniProt P42866). Kind of assay: Displacement of [3H]DAMGO from mu opioid receptor in mouse whole brain without cerebellum. The essentials:
as §1

In assay [3] the test system is Mus musculus. Nature of the assay: Antinociceptive activity in mouse assessed as inhibition of analgesia at 10 mg/kg, sc pretreated with 20 mg/kg, sc beta-funaltrexamine for 24 hrs by hotplate test. Type of assay: functional, organism-based. Put shortly:
(§2)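 Mouse hot-plate and tail-flick antinociception after agonist 10 mg/kg sc. Pretreatment was saline, b-FNA 20 mg/kg sc or NTI 3 mg/kg sc, given at 24 h or 30 min before agonist. Data are mean with SEM of 6–8 trials.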

The subject of assay [4] is Mus musculus. Nature of the assay: Antinociceptive activity in mouse assessed as inhibition of analgesia at 10 mg/kg, sc pretreated with 20 mg/kg, sc nor-BNI for 24 hrs by hotplate test. Type of assay: functional, organism-based. Put shortly: (§3)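 Mice were given agonist 10 mg/kg sc, and antinociception was read in the hot-plate and tail-flick tests. Pretreatment was saline or nor-BNI (5 or 20 mg/kg sc) 24 h before agonist. Data are mean with SEM, n = 6–8, compared with the saline–agonist group.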

The target of assay [5] is Kappa-type opioid receptor (Mus musculus) (UniProt P33534). Kind of assay: Agonist activity at kappa opioid receptor-mediated G-protein activation in mouse whole brain membrane without cerebellum at 10 uM by [35S]GTPgammaS binding assay in presence of beta-funaltrexamine. Type of assay: functional, cell membranes. Put shortly:
(§4)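 Mouse whole-brain membranes (cerebellum removed) incubated with [³⁵S]GTPγS and GDP plus agonist at 10^-5 M, alone or together with nor-BNI or b-FNA (levels not given). The read-out is % stimulation of [³⁵S]GTPγS binding.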
(Binding of GTPγS marks nucleotide exchange on a G protein.)

The test system of assay [6] is Mus musculus. Kind of assay: Antinociceptive activity in mouse at 10 mg/kg, sc by hotplate test. Type of assay: functional, organism-based. More on the design: dose 10 mg/kg. Put shortly:
as §3

For assay [7], the system named is Mus musculus. Nature of the assay: Antinociceptive activity in mouse assessed as inhibition of analgesia at 10 mg/kg, sc pretreated with 20 mg/kg, sc nor-BNI for 24 hrs by tail-flick test. Type of assay: functional, organism-based. Put shortly:
as §3
(In hot-plate and tail-flick tests a longer latency is read as antinociception.)

The target in assay [8] is Kappa-type opioid receptor (Mus musculus) (UniProt P33534). Nature of the assay: Agonist activity at kappa opioid receptor-mediated G-protein activation in mouse whole brain membrane without cerebellum at 10 uM by [35S]GTPgammaS binding assay. Type of assay: functional, cell membranes. The essentials:
as §4

Assay [9] has as its system Mus musculus. Nature of the assay: Antinociceptive activity in mouse assessed as inhibition of analgesia at 10 mg/kg, sc pretreated with 3 mg/kg, sc NTI for 24 hrs by tail-flick test. Type of assay: functional, organism-based. The essentials: as §2
The test system of assay [10] is Mus musculus. Kind of assay: Antinociceptive activity in mouse assessed as inhibition of analgesia at 10 mg/kg, sc pretreated with 20 mg/kg, sc beta-funaltrexamine for 24 hrs by tail-flick test. Type of assay: functional, organism-based. Put shortly: as §2
Assay [11] deals with Mus musculus. Kind of assay: Antinociceptive activity in mouse at 10 mg/kg, sc by tail-flick test. Type of assay: functional, organism-based. More on the design: dose 10 mg/kg. The essentials: as §3
Assay [12] deals with Mus musculus. Nature of the assay: Antinociceptive activity in mouse assessed as inhibition of analgesia at 10 mg/kg, sc pretreated with 3 mg/kg, sc NTI for 24 hrs by hotplate test. Type of assay: functional, organism-based. The essentials: as §2
The target in assay [13] is Kappa-type opioid receptor (Mus musculus) (UniProt P33534). Nature of the assay: Agonist activity at kappa opioid receptor-mediated G-protein activation in mouse whole brain membrane without cerebellum at 10 uM by [35S]GTPgammaS binding assay in presence of nor-BNI. Type of assay: functional, cell membranes. Put shortly:
as §4

Activity calls are given as the source filed them. No cut-off for these calls is given here.

Kappa-type opioid receptor (Mus musculus), sequence (P33534 whole entry): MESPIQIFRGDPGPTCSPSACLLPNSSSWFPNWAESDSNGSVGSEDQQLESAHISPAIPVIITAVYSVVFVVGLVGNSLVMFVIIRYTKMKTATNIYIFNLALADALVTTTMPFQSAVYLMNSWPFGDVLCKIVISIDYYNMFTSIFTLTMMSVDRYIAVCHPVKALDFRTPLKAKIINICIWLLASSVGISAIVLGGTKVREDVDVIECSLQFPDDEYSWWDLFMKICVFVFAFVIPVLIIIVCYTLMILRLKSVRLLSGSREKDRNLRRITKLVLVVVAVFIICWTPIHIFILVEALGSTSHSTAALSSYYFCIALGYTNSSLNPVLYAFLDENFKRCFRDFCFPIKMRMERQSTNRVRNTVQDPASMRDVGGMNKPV
Delta-type opioid receptor, sequence (P32300 whole entry): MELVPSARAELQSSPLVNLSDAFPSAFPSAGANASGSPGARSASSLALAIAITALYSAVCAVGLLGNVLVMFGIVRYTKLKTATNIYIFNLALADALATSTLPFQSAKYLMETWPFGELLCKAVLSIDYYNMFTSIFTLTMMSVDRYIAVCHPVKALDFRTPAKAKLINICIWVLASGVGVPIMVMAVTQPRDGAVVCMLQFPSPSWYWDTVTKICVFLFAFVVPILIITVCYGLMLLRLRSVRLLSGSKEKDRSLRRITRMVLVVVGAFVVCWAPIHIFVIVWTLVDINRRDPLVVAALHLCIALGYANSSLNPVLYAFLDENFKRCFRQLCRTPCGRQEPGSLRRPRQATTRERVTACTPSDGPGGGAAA
Mu-type opioid receptor, sequence (P42866 whole entry): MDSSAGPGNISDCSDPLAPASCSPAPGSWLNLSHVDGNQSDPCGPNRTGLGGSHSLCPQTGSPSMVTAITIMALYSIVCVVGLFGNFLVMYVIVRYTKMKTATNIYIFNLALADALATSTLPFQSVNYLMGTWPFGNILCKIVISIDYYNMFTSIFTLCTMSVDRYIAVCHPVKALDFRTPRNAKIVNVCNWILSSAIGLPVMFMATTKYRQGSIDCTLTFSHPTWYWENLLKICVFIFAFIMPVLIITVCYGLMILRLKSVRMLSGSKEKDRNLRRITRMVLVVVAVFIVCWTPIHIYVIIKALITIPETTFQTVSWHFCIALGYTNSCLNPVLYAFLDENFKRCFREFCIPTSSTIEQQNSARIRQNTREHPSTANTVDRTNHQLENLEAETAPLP
Kappa-type opioid receptor, sequence (P41144 whole entry): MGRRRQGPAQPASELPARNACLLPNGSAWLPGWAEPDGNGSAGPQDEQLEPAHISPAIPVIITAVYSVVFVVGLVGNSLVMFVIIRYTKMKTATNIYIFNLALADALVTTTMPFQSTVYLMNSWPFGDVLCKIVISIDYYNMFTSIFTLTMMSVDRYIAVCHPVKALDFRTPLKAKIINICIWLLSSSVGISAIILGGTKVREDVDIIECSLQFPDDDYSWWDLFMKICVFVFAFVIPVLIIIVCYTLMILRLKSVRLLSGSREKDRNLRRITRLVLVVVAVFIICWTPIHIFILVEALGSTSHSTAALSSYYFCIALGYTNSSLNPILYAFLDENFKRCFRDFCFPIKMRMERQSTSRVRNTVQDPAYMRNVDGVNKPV

The Ki is a dissociation constant, usually derived from enzyme kinetics or from competition with a known ligand. Turning to `O=C1N(CCc2ccccc2)CO[C@]12CC[C@@]1(O)[C@@H]3Cc4ccc(O)c5c4[C@@]1(CCN3CC1CC1)[C@H]2O5`, the Ki in assay [1] stood at 4.82 nM; in assay [2] it was 8.66 nM; on Mu-type opioid receptor it was 4.54 nM.

As usually defined, the IC50 is the concentration at which inhibition is half-maximal. High values mean weaker potency in that assay, low ones greater potency in that assay. In the case of `O=C(NC[C@]12CC[C@@]3(O1)[C@@H]1Cc4ccc(O)cc4[C@@]3(CCN1CC1CC1)C2)c1ccccc1`, the IC50 came to 2.07 nM in assay [1] and 0.288 nM at Mu-type opioid receptor. In addition, the outcome in the assay with Mus musculus [3], with Mus musculus [9], in the assay with Mus musculus [10] and with Mus musculus [12] was inactive. For the same compound, the result in the assay on Mus musculus [4], in the assay with Mus musculus [6], in the assay on Mus musculus [7] and in the assay on Mus musculus [11] was Active. The Activity in [5] is 19.2%; in assay [8] it was 29.8%; in assay [13] it was 10.7%.
